From ChEMBL document CHEMBL1140759, “Synthesis, anti-Toxoplasma gondii and antimicrobial activities of benzaldehyde 4-phenyl-3-thiosemicarbazones and 2-[(phenylmethylene)hydrazono]-4-oxo-3-phenyl-5-thiazolidineacetic acids” (Bioorg Med Chem, 2008) come the findings set out here.

Each structure is given as a SMILES string.

For experiment [1], the system named is Mycolicibacterium smegmatis. As to the kind of experiment: Antimicrobial activity against Mycobacterium smegmatis at 300 ug/disc. Format: functional. Particulars: read-out: IZ. The method in brief:
(§1)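 Disc diffusion on agar plates inoculated with a standardized microbial suspension, with paper discs carrying known compound amounts. DMSO-only discs served as negative controls, and chloramphenicol, rifampicin (bacteria) or nistatin (fungi) as references. The read-out is the mean inhibition zone diameter in mm. Each run was done three times and repeated if results differed.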

In another experiment the test system is Mycolicibacterium phlei. As to the kind of experiment: Antimicrobial activity against Mycobacterium phlei at 300 ug/disc. Format: functional. Particulars: read-out: IZ. The method in brief: as §1
Experiment [2] concerns Toxoplasma gondii. In words: Antiparasitic activity against Toxoplasma gondii infected african green monkey Vero cells at 20 mM assessed as infected cells. Format: functional. The method in brief: (§2)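 Vero cells were infected with RH-strain tachyzoites (5:1 parasite:cell) for 1 h, washed with PBS, and grown 24 h at 37 °C in medium 199 with 5% FCS. Compound was then added for 24 h. Cells were fixed with Bouin's, stained with Giemsa, and at least 400 cells were counted by light microscopy for the percentage infected. Hydroxyurea and sulfadiazine served as references.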

Experiment [3] concerns Toxoplasma gondii. As to the kind of experiment: Inhibition of intracellular parasite Toxoplasma gondii. It is filed as functional, organism-based. The method in brief: (§3)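 Infected Vero cultures were exposed to compound at 0.01–30 mM for 24 h, in triplicate per assay. IC50 for infected cells and intracellular parasites was derived by non-linear regression, using trypan blue exclusion.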

A further experiment relates to Staphylococcus aureus. As to the kind of experiment: Antimicrobial activity against Staphylococcus aureus at 300 ug/disc. Format: functional. Particulars: read-out: IZ. The method in brief:
as §1

The subject of experiment [4] is Candida. As to the kind of experiment: Antimicrobial activity against Candida sp. IMUR1224 at 300 ug/disc. Format: functional. The following applies: read-out: IZ. The method in brief: as §1
The next experiment deals with Bacillus subtilis. As to the kind of experiment: Antimicrobial activity against Bacillus subtilis at 300 ug/disc. The following applies: read-out: IZ. It is filed as functional. The method in brief: as §1
The next experiment has as its system Saccharomyces cerevisiae. In words: Antimicrobial activity against Saccharomyces cerevisiae at 300 ug/disc. It is filed as functional. Particulars: read-out: IZ. The method in brief: as §1
Experiment [5] has as its system Candida. As to the kind of experiment: Antimicrobial activity against Candida sp. IMUR720 at 300 ug/disc. Particulars: read-out: IZ. It is filed as functional. The method in brief: as §1
In another experiment the test system is Micrococcus luteus. As to the kind of experiment: Antimicrobial activity against Micrococcus luteus at 300 ug/disc. Format: functional. The following applies: read-out: IZ. The method in brief:
as §1

In a further experiment the test system is Klebsiella pneumoniae. In words: Antimicrobial activity against Klebsiella pneumoniae at 300 ug/disc. It is filed as functional. The following applies: read-out: IZ. The method in brief: as §1
Experiment [6] deals with Toxoplasma gondii. In words: Antiparasitic activity against Toxoplasma gondii infected african green monkey Vero cells at 8 mM assessed as infected cells. Format: functional. The method in brief: as §2
For a further experiment, the system named is Escherichia coli. As to the kind of experiment: Antimicrobial activity against Escherichia coli at 300 ug/disc. Format: functional. The following applies: read-out: IZ. The method in brief: as §1
The subject of the next experiment is Enterococcus faecalis. As to the kind of experiment: Antimicrobial activity against Streptococcus faecalis at 300 ug/disc. Format: functional. The following applies: read-out: IZ. The method in brief:
as §1

The subject of experiment [7] is Toxoplasma gondii. In words: Antiparasitic activity against Toxoplasma gondii infected african green monkey Vero cells at 5 mM assessed as infected cells. Format: functional. The method in brief: as §2
The test system of experiment [8] is Mycobacterium tuberculosis. As to the kind of experiment: Antimicrobial activity against Mycobacterium tuberculosis at 300 ug/disc. Format: functional. The following applies: read-out: IZ. The method in brief: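 Agar disc diffusion: paper discs loaded with compound placed on agar plates seeded with a standardised microbial suspension. DMSO-only discs served as negative control. Chloramphenicol and rifampicin (bacteria) or nistatin (fungi) gave reference zones. Read-out was mean zone of inhibition diameter (mm). Each experiment was run three times and repeated if results differed.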

Experiment [9] relates to Candida. In words: Antimicrobial activity against Candida sp. IMUR4249 at 300 ug/disc. It is filed as functional. The following applies: read-out: IZ. The method in brief: as §1
A further experiment concerns Vero. As to the kind of experiment: Inhibition of uninfected african green monkey Vero cells. It is filed as cell-based. Particulars: Chlorocebus sabaeus.
Experiment [10] concerns Toxoplasma gondii. In words: Antiparasitic activity against Toxoplasma gondii infected african green monkey Vero cells at 2 mM assessed as infected cells. It is filed as functional. The method in brief:
as §2

In the next experiment the test system is Candida albicans. As to the kind of experiment: Antimicrobial activity against Candida albicans at 300 ug/disc. It is filed as functional. Particulars: read-out: IZ. The method in brief: as §1
The subject of experiment [11] is Toxoplasma gondii. In words: Inhibition of Toxoplasma gondii infected in african green monkey Vero cells. Format: functional, organism-based. The method in brief: as §3
Experiment [12] relates to Toxoplasma gondii. In words: Antiparasitic activity against Toxoplasma gondii infected african green monkey Vero cells at 0.1 mM assessed as infected cells. It is filed as functional. The method in brief:
as §2

Usually IC50 stands for the concentration that gives 50% inhibition. `CN(C)c1ccc(/C=N/N=C2\SC(CC(=O)O)C(=O)N2c2ccccc2)cc1` (stereo not given): the zone of inhibition at 300 µg/disc (in experiment [1]; in the experiment on Mycolicibacterium phlei; with Staphylococcus aureus; in the experiment on Candida [4]; with Bacillus subtilis; in the experiment on Saccharomyces cerevisiae) was less than 7 mm in each case. The zone of inhibition at 300 µg/disc in the experiment on Candida [5] was less than 7 mm; with Micrococcus luteus, 10 mm; with Klebsiella pneumoniae it was less than 7 mm; in the experiment on Escherichia coli, less than 7 mm; in the experiment on Enterococcus faecalis, less than 7 mm; in experiment [8] it was less than 7 mm. The zone of inhibition at 300 µg/disc is 16 mm in the experiment with Candida [9] and less than 7 mm with Candida albicans. Further, the Activity is recorded as 0% in the experiment on Toxoplasma gondii [2]; 0% in the experiment with Toxoplasma gondii [6]; 0% in the experiment with Toxoplasma gondii [7]; 0% in the experiment on Toxoplasma gondii [10]; 50.58% in the experiment on Toxoplasma gondii [12]. In addition, the figures for the IC50 in the experiment on Toxoplasma gondii [3], in the experiment on Vero and with Toxoplasma gondii [11] were 50 µM, 1000 µM and 50 µM, respectively.
On to `COc1ccc(/C=N/N=C2\SC(CC(=O)O)C(=O)N2c2ccccc2)cc1` (stereo not given), for which the zone of inhibition at 300 µg/disc was less than 7 mm in experiment [1]; less than 7 mm in the experiment with Mycolicibacterium phlei; less than 7 mm with Staphylococcus aureus; less than 7 mm with Candida [4]; 11 mm in the experiment with Bacillus subtilis; less than 7 mm in the experiment on Saccharomyces cerevisiae. Further, the zone of inhibition at 300 µg/disc in the experiment with Candida [5] was less than 7 mm; in the experiment with Micrococcus luteus it was 16 mm; in the experiment on Klebsiella pneumoniae, less than 7 mm; with Escherichia coli it was less than 7 mm; with Enterococcus faecalis it was less than 7 mm; in experiment [8], less than 7 mm. In addition, the zone of inhibition at 300 µg/disc in the experiment on Candida [9] was 16 mm; in the experiment with Candida albicans, 15 mm. Also, the Activity with Toxoplasma gondii [2] is on record as 0%; in the experiment with Toxoplasma gondii [6], 0%; in the experiment on Toxoplasma gondii [7], 5.9%; in the experiment on Toxoplasma gondii [10] it was 4.51%; in the experiment on Toxoplasma gondii [12] it was 27.32%. The IC50 in the experiment with Vero came out at 6000 µM; with Toxoplasma gondii [11], 500 µM.
Regarding `Cc1cccc(/C=N/N=C2\SC(CC(=O)O)C(=O)N2c2ccccc2)c1` (stereo not given), the zone of inhibition at 300 µg/disc (in experiment [1]; with Mycolicibacterium phlei; in the experiment with Staphylococcus aureus; in the experiment with Candida [4]; in the experiment with Bacillus subtilis; in the experiment on Saccharomyces cerevisiae) was less than 7 mm each time. In addition, the zone of inhibition at 300 µg/disc was less than 7 mm in the experiment on Candida [5]; 22 mm with Micrococcus luteus; less than 7 mm with Klebsiella pneumoniae; less than 7 mm in the experiment with Escherichia coli; 11 mm with Enterococcus faecalis; less than 7 mm in [8]. Also, the zone of inhibition at 300 µg/disc in the experiment with Candida [9] was less than 7 mm; in the experiment with Candida albicans it was 9 mm. Moreover, the Activity in the experiment with Toxoplasma gondii [2] came out at 0%; in the experiment with Toxoplasma gondii [6], 10.13%; in the experiment on Toxoplasma gondii [7], 16.19%; in the experiment with Toxoplasma gondii [10] it was 15.54%; with Toxoplasma gondii [12] it was 66%. Further, the figures for the IC50 in the experiment on Toxoplasma gondii [3], in the experiment with Vero and in the experiment with Toxoplasma gondii [11] were 500 µM, 9000 µM and 1000 µM, respectively.
For `O=C(O)CC1S/C(=N\N=C\c2ccccc2)N(c2ccccc2)C1=O` (stereo not given), the zone of inhibition at 300 µg/disc is 9 mm in [1]; 7 mm in the experiment with Mycolicibacterium phlei; less than 7 mm with Staphylococcus aureus; less than 7 mm with Candida [4]; 15 mm with Bacillus subtilis; less than 7 mm in the experiment with Saccharomyces cerevisiae. Besides, the zone of inhibition at 300 µg/disc with Candida [5] is less than 7 mm; in the experiment with Micrococcus luteus, 20 mm; with Klebsiella pneumoniae, less than 7 mm; with Escherichia coli, less than 7 mm; in the experiment on Enterococcus faecalis it was 12 mm; in experiment [8], 14 mm. Further, the zone of inhibition at 300 µg/disc in the experiment on Candida [9] is less than 7 mm; with Candida albicans it was 8 mm. Also, the Activity in the experiment on Toxoplasma gondii [2] amounted to 0%; in the experiment with Toxoplasma gondii [6] it was 0%; in the experiment with Toxoplasma gondii [7], 14.6%; in the experiment with Toxoplasma gondii [10] it was 48.5%; in the experiment with Toxoplasma gondii [12], 69.7%. The IC50 in the experiment on Toxoplasma gondii [3] amounted to 1000 µM; with Vero, 5000 µM; in the experiment on Toxoplasma gondii [11], 4000 µM.
Take `COc1cc(/C=N/N=C2\SC(CC(=O)O)C(=O)N2c2ccccc2)ccc1O` (stereo not given): the zone of inhibition at 300 µg/disc (in [1]; in the experiment with Mycolicibacterium phlei; in the experiment with Staphylococcus aureus; with Candida [4]; with Bacillus subtilis; in the experiment on Saccharomyces cerevisiae) was less than 7 mm in each case. In addition, the zone of inhibition at 300 µg/disc (in the experiment with Candida [5]; in the experiment on Micrococcus luteus; in the experiment with Klebsiella pneumoniae; in the experiment on Escherichia coli; in the experiment with Enterococcus faecalis; in experiment [8]) was less than 7 mm in each case. In the experiment with Candida albicans, the zone of inhibition at 300 µg/disc was less than 7 mm. Further, the Activity with Toxoplasma gondii [2] turned out to be 0%; in the experiment on Toxoplasma gondii [6], 0%; in the experiment with Toxoplasma gondii [7], 3.5%; in the experiment on Toxoplasma gondii [10], 41.96%; in the experiment with Toxoplasma gondii [12], 46.02%. For the same compound, the half-inhibitory concentration (IC50) with Toxoplasma gondii [3] is 1000 µM; in the experiment on Vero it was 100 µM; with Toxoplasma gondii [11], 3000 µM.
Consider `O=C(O)CC1S/C(=N\N=C\c2cccc(Cl)c2)N(c2ccccc2)C1=O` (stereo not given), for which the zone of inhibition at 300 µg/disc (in [1]; with Mycolicibacterium phlei; with Staphylococcus aureus; in the experiment on Candida [4]; with Bacillus subtilis; with Saccharomyces cerevisiae) was less than 7 mm in each case. Moreover, the zone of inhibition at 300 µg/disc in the experiment on Candida [5] is less than 7 mm; in the experiment on Micrococcus luteus, 16 mm; with Klebsiella pneumoniae, less than 7 mm; in the experiment on Escherichia coli, less than 7 mm; with Enterococcus faecalis it was 12 mm; in experiment [8], less than 7 mm. For the same compound, the figures for the zone of inhibition at 300 µg/disc in the experiment on Candida [9] and with Candida albicans were 11 mm and less than 7 mm, respectively. Besides, the Activity in the experiment on Toxoplasma gondii [2] came to 0%; with Toxoplasma gondii [6] it was 0%; in the experiment with Toxoplasma gondii [7], 33.5%; with Toxoplasma gondii [10], 34.8%; with Toxoplasma gondii [12], 53.74%. Besides, the half-inhibitory concentration (IC50) in the experiment on Toxoplasma gondii [3] amounted to 2000 µM; in the experiment with Vero, 10000 µM; with Toxoplasma gondii [11], 3000 µM.
